Source: ChEMBL document CHEMBL1147670, “2,6-disubstituted and 2,6,8-trisubstituted purines as adenosine receptor antagonists” (J Med Chem, 2006)
The source made the active and inactive calls. The rule behind the calls is not given here.

Columns and labels:
Adenosine receptor A3 = molecular target: T1, Adenosine receptor A3 (Homo sapiens, UniProt P0DMS8); assay: Displacement of [125I]AB-MECA from human adenosine A3 receptor expressed in HEK293 cells; type: cell-based
T1 sequence (P0DMS8 whole entry): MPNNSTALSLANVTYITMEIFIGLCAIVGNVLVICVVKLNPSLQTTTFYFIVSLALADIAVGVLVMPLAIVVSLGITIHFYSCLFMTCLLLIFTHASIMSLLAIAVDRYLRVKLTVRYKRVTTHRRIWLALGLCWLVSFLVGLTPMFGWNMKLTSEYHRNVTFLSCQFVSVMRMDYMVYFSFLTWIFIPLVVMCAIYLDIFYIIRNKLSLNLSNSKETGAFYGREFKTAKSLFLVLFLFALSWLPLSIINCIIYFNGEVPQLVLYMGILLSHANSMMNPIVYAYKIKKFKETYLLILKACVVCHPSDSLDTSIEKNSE

Adenosine receptor A1 [1] = molecular target: T2, Adenosine receptor A1 (Homo sapiens, UniProt P30542); assay: Displacement of [3H]DPCPX from human adenosine A1 receptor expressed in CHO cells; type: cell-based
T2 sequence (P30542 whole entry): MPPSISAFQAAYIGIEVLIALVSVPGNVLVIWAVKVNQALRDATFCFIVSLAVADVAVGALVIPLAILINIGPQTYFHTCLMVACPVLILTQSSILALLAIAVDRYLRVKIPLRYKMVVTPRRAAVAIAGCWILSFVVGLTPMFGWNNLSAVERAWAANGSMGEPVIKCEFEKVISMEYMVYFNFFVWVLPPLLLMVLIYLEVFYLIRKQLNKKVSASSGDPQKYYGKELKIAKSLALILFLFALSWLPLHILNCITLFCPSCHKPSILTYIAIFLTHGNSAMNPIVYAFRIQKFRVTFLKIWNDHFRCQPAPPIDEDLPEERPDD
Method in brief: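 Competition binding against [³H]DPCPX (K_D 1.6 nM) at human A1 receptors expressed in CHO cells. Ki was derived by nonlinear regression, mean ± SEM, n = 3.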

Adenosine receptor A2a [2] = molecular target: T3, Adenosine receptor A2a (Homo sapiens, UniProt P29274); assay: Displacement of [3H]ZM 241385 from human adenosine A2a receptor expressed in HEK293 cells at 1 uM; type: cell-based
T3 sequence (P29274 whole entry): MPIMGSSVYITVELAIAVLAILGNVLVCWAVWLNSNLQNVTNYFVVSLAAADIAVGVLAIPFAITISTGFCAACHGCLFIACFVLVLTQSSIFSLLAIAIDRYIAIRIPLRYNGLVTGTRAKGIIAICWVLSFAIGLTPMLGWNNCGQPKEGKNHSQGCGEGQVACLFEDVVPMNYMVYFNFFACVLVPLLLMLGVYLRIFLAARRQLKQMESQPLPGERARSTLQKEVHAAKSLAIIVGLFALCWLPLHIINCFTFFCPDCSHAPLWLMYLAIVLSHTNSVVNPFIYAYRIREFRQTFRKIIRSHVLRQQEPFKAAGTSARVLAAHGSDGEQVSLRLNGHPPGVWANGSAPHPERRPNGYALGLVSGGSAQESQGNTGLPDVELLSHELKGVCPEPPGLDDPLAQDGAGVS
Method in brief: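 Single-point screen at 1 µM for % displacement of specific [³H]ZM 241385 binding at human A2A receptors in HEK 293 cells, n = 2.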

Adenosine receptor A2a [3] = molecular target: T3, Adenosine receptor A2a; assay: Displacement of [3H]ZM 241385 from human adenosine A2a receptor expressed in HEK293 cells; type: cell-based
Method in brief: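 Radioligand competition using [³H]ZM 241385 (K_D 1.0 nM) at human A2A receptors expressed in HEK 293 cells. Ki was obtained by nonlinear regression, ± SEM, n = 3.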

Adenosine receptor A1 [4] = molecular target: T2, Adenosine receptor A1; assay: (§1) Activity against human adenosine A1 receptor in CHO cells assessed by the antagonizing effect of 100 nM CPA on forskolin-induced cAMP production; type: functional, cell-based
Method in brief: (§2)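 Whole-cell cAMP assay in CHO cells expressing human A1 receptor, 2 × 10⁵ cells/well grown overnight as a monolayer. Cells were pretreated 30 min at 37 °C with adenosine deaminase 0.8 IU/mL, rolipram 50 µM and cilostamide 50 µM in HEPES/DMEM pH 7.4. Compound was then given against 100 nM CPA, followed by forskolin 10 µM for 15 min. cAMP was measured by [³H]cAMP/PKA competition. A full concentration-response curve gave K_B.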

[5] = molecular target: T4, Adenosine receptor A1 (Homo sapiens) (UniProt P30542); assay: as §1; type: functional, cell-based; method in brief: as §2
T4 sequence (whole entry): T2 sequence (P30542 whole entry)

[6] = molecular target: Adenosine receptors; A1 & A2a (Homo sapiens) (UniProt P30542+P29274); assay: Selectivity for human adenosine A1 receptor over adenosine A2a receptor; type: protein assay
Chain of Adenosine receptors; A1 & A2a (Homo sapiens) (P29274 whole entry, looked up, one chain of several): as the sequence (P29274 whole entry) above
Method in brief: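 Ki values from radioligand displacement binding at each receptor. Human A1 expressed in CHO cells with [3H]DPCPX (KD 1.6 nM); human A2A expressed in HEK 293 cells with [3H]ZM 241385 (KD 1.0 nM). Ki from nonlinear regression, mean ± SEM (n = 3); selectivity compares the A1 and A2A Ki values.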

[7] = molecular target: T4, Adenosine receptor A1 (Homo sapiens); assay: Activity against human adenosine A1 receptor in CHO cells by increase of forskolin-induced cAMP production at 100 nM; type: functional, cell-based; conditions: filed as antagonist
Method in brief: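 Human A1-expressing CHO monolayers were preincubated 30 min at 37 °C with adenosine deaminase (0.8 IU/mL), rolipram and cilostamide (50 µM each) in HEPES/DMEM pH 7.4. Test compound at 100 nM was added for 10 min, then forskolin 10 µM for 15 min, and the reaction was stopped with ice-cold 0.1 M HCl. cAMP was measured by [³H]cAMP competition for PKA. Forskolin alone was set at 100% and CPA 1 µM at 0%. At least three experiments in duplicate.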

[8] = molecular target: T4, Adenosine receptor A1 (Homo sapiens); assay: Displacement of [3H]DPCPX from human adenosine A1 receptor expressed in CHO cells at 1 uM; type: cell-based
Method in brief: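 Inhibition of specific [³H]DPCPX binding to human A1 receptors in CHO cells by test compound at 1 µM, reported as % displacement, n = 2.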

Structure (SMILES) | Ki (Adenosine receptor A3) | Ki (Adenosine receptor A1 [1]) | Activity (Adenosine receptor A2a [2]) | Ki (Adenosine receptor A2a [3]) | also measured
COc1ccc(-c2nc(-c3ccccc3)c3[nH]cnc3n2)cc1 | 4 nM | 32 nM | 47% | – | –
c1ccc(-c2nc(-c3ccccc3)c3nc(C4CCCCC4)nc-3[nH]2)cc1 | 200 nM | 0.73 nM | – | 118 nM | IC50 (Adenosine receptor A1 [4]): 477 nM
Clc1ccc(-c2nc(-c3ccccc3)c3[nH]cnc3n2)cc1 | 94 nM | 27 nM | – | 315 nM | –
c1ccc(-c2nc(-c3ccccc3)c3nc(C4CCCC4)nc-3[nH]2)cc1 | 35 nM | 0.29 nM | – | 55 nM | Activity [5]: Active; Ratio Ki [6]: 190
Cc1ccc(-c2nc(-c3ccccc3)nc3nc(C4CCCCC4)[nH]c23)cc1 | – | 36 nM | – | – | –
COc1ccc(-c2[nH]c(-c3ccccc3)nc3nc(C4CCCCC4)nc2-3)cc1 | 138 nM | 3.7 nM | 27% | – | –
CC(C)c1nc2[nH]c(-c3ccccc3)nc(-c3ccccc3)c-2n1 | 9.5 nM | 0.82 nM | – | 148 nM | Activity [7]: Antagonist
c1ccc(-c2nc(-c3ccccc3)c3[nH]cnc3n2)cc1 | 38 nM | 4.1 nM | – | 53 nM | –
Clc1ccc(-c2nc(-c3ccccc3)nc3nc(C4CCCCC4)[nH]c23)cc1 | 243 nM | 25 nM | – | – | –
Clc1ccc(-c2[nH]c(-c3ccccc3)nc3nc(C4CCCCC4)nc2-3)cc1 | – | – | 24% | – | –
Cc1ccc(-c2nc(-c3ccc(C)cc3)c3[nH]cnc3n2)cc1 | 9.3 nM | 235 nM | 4% | – | –
CCCc1nc2nc(-c3ccccc3)nc(-c3ccccc3)c2[nH]1 | 17 nM | 4.4 nM | – | 167 nM | –
COc1ccc(-c2nc(-c3ccc(OC)cc3)c3[nH]cnc3n2)cc1 | 165 nM | – | 37% | – | Activity [8]: 40%
Cc1ccc(-c2[nH]c(-c3ccccc3)nc3nc(C4CCCCC4)nc2-3)cc1 | – | – | 9% | – | –
Clc1ccc(-c2[nH]c(-c3ccccc3)nc3nc(C4CCCCC4)nc2-3)cc1Cl | – | 37 nM | 20.3% | – | –
c1ccc(-c2nc(-c3ccccc3)c3[nH]c(-c4ccccc4)nc3n2)cc1 | 49 nM | 21 nM | – | 66 nM | –
Cn1c(C2CCCCC2)nc2c(-c3ccccc3)nc(-c3ccccc3)nc21 | – | – | 0% | – | Activity [8]: 24%
Cc1ccc(-c2nc(-c3ccccc3)c3[nH]cnc3n2)cc1 | 9.4 nM | 4 nM | – | 289 nM | –
Clc1ccc(-c2nc(-c3ccc(Cl)cc3)c3[nH]cnc3n2)cc1 | 68 nM | – | 11% | – | Activity [8]: 21%
